Measured values as given in ChEMBL document CHEMBL1149835, “Citrinin dimers from the halotolerant fungus Penicillium citrinum B-57” (J Nat Prod, 2008).

Tests used:
[1] = tested on: Radical scavenging activity; assay: Antioxidant activity assessed as DPPH free radical scavenging activity after 30 mins; assay type: functional
Procedure, shortened: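 DPPH dissolved in MeOH; 160 µL of reaction mixture containing test sample combined with 40 µL DPPH solution, kept in the dark 30 min. Absorbance read at 520 nm and percent inhibition calculated. IC50 (µM giving 50% inhibition of DPPH radical) derived from the log-dose inhibition curve. L-ascorbic acid served as positive control.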

[2] = Cytotoxicity against mouse NS1 cells; assay type: functional
[3] = tested on: A549; assay: Cytotoxicity against human A549 cells after 24 hrs by SRB assay; assay type: functional, cell-based; details: A549, 24 h
Procedure, shortened: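 SRB method: cells plated at 2 × 10^5 cells/mL, then test solutions in MeOH added and cultured a further 24 h. Cells fixed with 12% trichloroacetic acid, stained with 0.4% SRB, absorbance read at 515 nm. IC50 (concentration inhibiting proliferation 50%) calculated from the linear portion of log dose-response curves; paclitaxel positive control.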

[4] = tested on: HL-60; assay: Cytotoxicity against human HL60 cells after 72 hrs by MTT assay; assay type: functional, cell-based; details: HL-60, 72 h
[5] = tested on: Bel-7402; assay: Cytotoxicity against human Bel7402 cells after 24 hrs by SRB assay; assay type: functional, cell-based; details: Bel-7402, 24 h
[6] = tested on: P388; assay: Cytotoxicity against mouse P388 cells after 72 hrs by MTT assay; assay type: functional, cell-based; details: P388, 72 h
Procedure, shortened: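 P388 and HL-60 cells seeded at 5 × 10^4 cells/mL and pre-incubated 24 h. Test solutions in MeOH added, then 72 h exposure. MTT (5 mg/mL solution) added for 4 h, formazan dissolved in DMSO, absorbance read at 540 nm. IC50 taken from the linear part of log dose-response curves. Paclitaxel as positive control.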

Row | SMILES | IC50 [1] [µM] | also measured
1 | Cc1cc(O)c(C)c(O)c1C | 3.8 | –
2 | O=C1O[C@H]([C@@H](O)CO)C(O)=C1O [ASCORBIC ACID] | 22.7 | –
3 | CC1=C([C@H](C)[C@@H](C)OC=O)C(=O)C2=C(C1=O)[C@@H]1O[C@H](C)[C@@H](C)c3c(C)c(O)cc(c31)O2 [CITRININ H1] | 58.7 | –
4 | CC1=C2C(=CO[C@H](C)[C@H]2C)C(O)=C(C(=O)O)C1=O [CITRININ] | 160 | –
5 | Cc1c2c(c3oc4cc(=O)c(C)c5c-4c(c3c1O)O[C@H](C)[C@H]5C)O[C@H](C)[C@H]2C [DICITRININ A] | 10.6 | LD99 [2]: 6.3 µg/mL
6 | Cc1c(O)c(C(=O)O)c(O)c2c1[C@H](C)[C@@H](C)OC2 [DIHYDROCITRININ] | 123 | –
7 | Cc1c(O)c(C(=O)O)c(O)c2c1[C@H](C)[C@@H](C)OC2=O [DIHYDROCITRINONE] | > 1000 | –
8 | Cc1cc(O)cc(O)c1 [ORCINOL] | 0.8 | –
9 | CC(=O)O[C@H]1C(=O)[C@@]2(C)[C@H]([C@H](OC(=O)c3ccccc3)[C@]3(O)C[C@H](OC(=O)[C@H](O)[C@@H](NC(=O)c4ccccc4)c4ccccc4)C(C)=C1C3(C)C)[C@]1(OC(C)=O)CO[C@@H]1C[C@@H]2O [PACLITAXEL] | – | IC50 [3]: 0.93 µM
10 | Cc1c(O)c2c(c3c1[C@H](C)[C@@H](C)O3)Oc1cc(O)c(C)c3c1[C@H]2O[C@H](C)[C@H]3C [PENICITRINOL A] | 26.8 | –
11 | CO[C@@]12O[C@H](C)[C@@H](C)C1=C(C)C(=O)C1=C2Oc2cc(O)c(C)c3c2[C@H]1O[C@H](C)[C@H]3C [PENICITRINOL B] | 291 | IC50 [4]: > 50 µM; IC50 [5]: > 50 µM; IC50 [6]: > 50 µM; IC50 [3]: > 50 µM
12 | Cc1c([C@H](C)[C@H](C)O)c(O)c2oc3cc(=O)c(C)c4c-3c(c2c1O)O[C@H](C)[C@H]4C [PENNICITRINONE C] | 55.3 | IC50 [4]: > 50 µM; IC50 [5]: > 50 µM; IC50 [6]: > 50 µM; IC50 [3]: > 50 µM
13 | Cc1c([C@H](C)[C@@H](C)O)cc(O)c(C(=O)O)c1O [PHENOL A ACID] | 796 | –
14 | Cc1c(O)cc(O)cc1[C@H](C)[C@@H](C)O [PHENOL A] | 22.5 | –
15 | Cc1c(O)c(C)c2c(c1O)C(=O)OC(C)(O)C2 (centres undefined) [SCLEROTININ B] | > 1000 | –
